The target of one assay is CBX5 chromodomain (Homo sapiens, UniProt P45973). Briefly: TR-FRET competition assay, CBX5. To be noted: for affinity improvement toward CBX5 over UNC5191 by TR-FRET: compared to UNC5191; for selectivity for CBX5 over CBX7: from TR-FRET IC50 values. Type of assay: binding. The essentials:
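Competition of biotinylated peptide tracer P42 from His-tagged chromodomain: CBX5 30 nM with 30 nM tracer, MPP8 25 nM with 50 nM tracer. Detection with 10 nM ULight-anti-6xHis and 2 nM Eu-streptavidin in 20 mM Tris pH 7.5, 150 mM NaCl, 0.05% Tween 20, 2 mM DTT. 1 h equilibration in dark; 665/615 nm ratio. 0–100% scale against DMSO and 100 μM UNC5241. Four-parameter IC50 fit; mean ± SD of three replicates.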
(Time-resolved FRET reads energy transfer from a long-lived donor to a nearby acceptor.)

The target of the next assay is CBX5 (HP1α) chromodomain (Homo sapiens, UniProt P45973). Briefly: Isothermal titration calorimetry. The format is binding. As to conditions: for Kd: CBX5 ITC Kd, 25 °C. The essentials: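 Run at 25 °C in 25 mM Tris–HCl pH 7.5, 150 mM NaCl, 2 mM β-mercaptoethanol. His-tagged chromodomain expressed in E. coli and purified by Ni affinity and size exclusion; concentration by Edelhoch method. Typically 50 μM protein with 0.5 mM compound or 100 μM with 1.0 mM, always 10:1. One 0.2 μL injection, then 26 × 1.5 μL at 180 s spacing; first point deleted; one-site fit. Mean ± SD of at least two replicates.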
Background: Isothermal titration calorimetry measures the heat released or taken up as one component is titrated into another.

Square brackets hold non-standard residues; d marks the D form. Peptide text beside a SMILES is read from it. * marks the point of attachment. Phe(3,4-(OMe)2) = COc1ccc(C[C@H](N)C(=O)O)cc1OC; Phe(F5) = N[C@@H](Cc1c(F)c(F)c(F)c(F)c1F)C(=O)O; Lys(Et,iPr) = CCN(CCCC[C@H](N)C(=O)O)C(C)C; Cha = N[C@@H](CC1CCCCC1)C(=O)O; Nicotinoyl = O=C(c1cccnc1)*; X1 = Nc1cc(C(=O)*)ccc1Br

CBX5 (HP1α) chromodomain, sequence (P45973 18-75): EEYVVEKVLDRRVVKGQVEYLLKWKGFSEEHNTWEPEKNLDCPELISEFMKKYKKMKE
CBX5 chromodomain, sequence (P45973 18-75): as above

In the case of `CCN(CCCC[C@H](NC(=O)[C@H](CC(C)C)NC(=O)[C@H](C)NC(=O)[C@H](Cc1c(F)c(F)c(F)c(F)c1F)NC(=O)c1cccnc1)C(=O)N[C@@H](CO)C(N)=O)C(C)C` [UNC4869, N-((8S,11S,14S,17S)-8-(((S)-1-Amino-3-hydroxy-1-oxopropan-2-yl)carbamoyl)-3-ethyl-11-isobutyl-2,14-dimethyl-10,13,16-trioxo-18-(perfluorophenyl)-3,9,12,15-tetraazaoctadecan-17-yl)nicotinamide] (Nicotinoyl-[Phe(F5)]AL[Lys(Et,iPr)]S-NH2), on CBX5 chromodomain, the “affinity improvement toward CBX5 over UNC5191 by TR-FRET” value was “about 3 fold” and the “selectivity for CBX5 over CBX7” value turned out to be 26 fold.
For `CCN(CCCC[C@H](NC(=O)[C@H](Cc1ccccc1)NC(=O)[C@H](C)NC(=O)[C@H](Cc1ccccc1)NC(=O)c1cccnc1)C(=O)N[C@@H](CO)C(N)=O)C(C)C` [UNC6384, N-((8S,11S,14S,17S)-8-(((S)-1-Amino-3-hydroxy-1-oxopropan-2-yl)carbamoyl)-11-benzyl-3-ethyl-2,14-dimethyl-10,13,16-trioxo-18-phenyl-3,9,12,15-tetraazaoctadecan-17-yl)nicotinamide] (Nicotinoyl-FAF[Lys(Et,iPr)]S-NH2), the equilibrium dissociation constant (Kd) (usually the constant that tells how readily two partners part at equilibrium) at CBX5 (HP1α) chromodomain (one site binding model) is 3.38 µM.
With `CCN(CCCC[C@H](NC(=O)[C@H](CC(C)C)NC(=O)[C@H](C)NC(=O)[C@H](CC1CCCCC1)NC(=O)c1cccnc1)C(=O)N[C@@H](CO)C(N)=O)C(C)C` [UNC6383, N-((8S,11S,14S,17S)-8-(((S)-1-Amino-3-hydroxy-1-oxopropan-2-yl)carbamoyl)-18-cyclohexyl-3-ethyl-11-isobutyl-2,14-dimethyl-10,13,16-trioxo-3,9,12,15-tetraazaoctadecan-17-yl)nicotinamide] (Nicotinoyl-[Cha]AL[Lys(Et,iPr)]S-NH2), the “selectivity for CBX5 over CBX7” value at CBX5 chromodomain is 11 fold.
As for `CCN(CCCC[C@H](NC(=O)[C@H](Cc1ccc(OC)c(OC)c1)NC(=O)[C@H](C)NC(=O)[C@H](CC1CCCCC1)NC(=O)c1ccc(Br)c(N)c1)C(=O)N[C@@H](CO)C(N)=O)C(C)C` [UNC7047, 3-Amino-N-((8S,11S,14S,17S)-8-(((S)-1-amino-3-hydroxy-1-oxopropan-2-yl)carbamoyl)-18-cyclohexyl-11-(3,4-dimethoxybenzyl)-3-ethyl-2,14-dimethyl-10,13,16-trioxo-3,9,12,15-tetraazaoctadecan-17-yl)-4-bromobenzamide] (X1-[Cha]A[Phe(3,4-(OMe)2)][Lys(Et,iPr)]S-NH2), the equilibrium dissociation constant (Kd) at CBX5 (HP1α) chromodomain (mean ± SD of three replicates) is 0.237 ± 0.068 µM. At CBX5 (HP1α) chromodomain (ITC Kd compared to UNC5191), the “potency for CBX5 relative to UNC5191 by ITC” value came to 30 fold. For the same molecule, at CBX5 chromodomain, the IC50 (in general, the concentration that gives 50% inhibition) was 0.079 ± 0.04 µM and the “affinity improvement toward CBX5 over UNC5191 by TR-FRET” value was found to be 80 fold.
For the molecule `CCN(CCCC[C@H](NC(=O)[C@H](Cc1ccc(OC)c(OC)c1)NC(=O)[C@H](C)NC(=O)[C@H](Cc1ccccc1)NC(=O)c1cccnc1)C(=O)N[C@@H](CO)C(N)=O)C(C)C` [UNC6392, N-((8S,11S,14S,17S)-8-(((S)-1-Amino-3-hydroxy-1-oxopropan-2-yl)carbamoyl)-11-(3,4-dimethoxybenzyl)-3-ethyl-2,14-dimethyl-10,13,16-trioxo-18-phenyl-3,9,12,15-tetraazaoctadecan-17-yl)nicotinamide] (Nicotinoyl-FA[Phe(3,4-(OMe)2)][Lys(Et,iPr)]S-NH2), on CBX5 (HP1α) chromodomain (one site binding model), the dissociation constant (Kd) came to 1.27 µM. Moreover, on CBX5 (HP1α) chromodomain (ITC Kd compared to UNC6384), the “potency for CBX5 relative to UNC6384 by ITC” value came to 2 fold.
As for `CCN(CCCC[C@H](NC(=O)[C@H](CC(C)C)NC(=O)[C@H](C)NC(=O)[C@H](Cc1ccccc1)NC(=O)c1cccnc1)C(=O)N[C@@H](CO)C(N)=O)C(C)C` [UNC5191, N-((8S,11S,14S,17S)-8-(((S)-1-Amino-3-hydroxy-1-oxopropan-2-yl)carbamoyl)-3-ethyl-11-isobutyl-2,14-dimethyl-10,13,16-trioxo-18-phenyl-3,9,12,15-tetraazaoctadecan-17-yl)nicotinamide] (Nicotinoyl-FAL[Lys(Et,iPr)]S-NH2), binding on CBX5 (HP1α) chromodomain (one site binding model) was put at a Kd of 6.93 ± 0.82 µM.
